According to ChEMBL document CHEMBL1147015, “Design and synthesis of selective, high-affinity inhibitors of human cytochrome P450 2J2” (Bioorg Med Chem Lett, 2006):

Experiments:
Cytochrome P450 2C8 = molecular target: T1, Cytochrome P450 2C8 (Homo sapiens, UniProt P10632); test: Inhibition of human recombinant CYP2C8; type: ADME
T1 sequence (P10632 whole entry): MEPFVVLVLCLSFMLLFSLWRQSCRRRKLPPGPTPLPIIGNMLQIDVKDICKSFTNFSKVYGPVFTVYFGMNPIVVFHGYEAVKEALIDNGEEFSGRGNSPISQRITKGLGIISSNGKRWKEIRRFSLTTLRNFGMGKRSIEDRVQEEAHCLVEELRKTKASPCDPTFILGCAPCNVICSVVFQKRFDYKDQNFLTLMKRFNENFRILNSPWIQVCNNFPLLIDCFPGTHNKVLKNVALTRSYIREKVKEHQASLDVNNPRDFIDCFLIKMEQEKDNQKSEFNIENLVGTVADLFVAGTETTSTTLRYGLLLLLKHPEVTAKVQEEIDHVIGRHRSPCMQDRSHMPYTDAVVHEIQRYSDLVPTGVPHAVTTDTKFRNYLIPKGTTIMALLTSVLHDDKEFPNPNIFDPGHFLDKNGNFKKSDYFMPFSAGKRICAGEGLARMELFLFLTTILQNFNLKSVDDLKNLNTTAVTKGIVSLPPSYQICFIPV

Cytochrome P450 3A4 = Cytochrome P450 3A4 (Homo sapiens, UniProt P08684); test: Inhibition of human recombinant CYP3A4; type: ADME
Chain of Cytochrome P450 3A4 (P08684 whole entry): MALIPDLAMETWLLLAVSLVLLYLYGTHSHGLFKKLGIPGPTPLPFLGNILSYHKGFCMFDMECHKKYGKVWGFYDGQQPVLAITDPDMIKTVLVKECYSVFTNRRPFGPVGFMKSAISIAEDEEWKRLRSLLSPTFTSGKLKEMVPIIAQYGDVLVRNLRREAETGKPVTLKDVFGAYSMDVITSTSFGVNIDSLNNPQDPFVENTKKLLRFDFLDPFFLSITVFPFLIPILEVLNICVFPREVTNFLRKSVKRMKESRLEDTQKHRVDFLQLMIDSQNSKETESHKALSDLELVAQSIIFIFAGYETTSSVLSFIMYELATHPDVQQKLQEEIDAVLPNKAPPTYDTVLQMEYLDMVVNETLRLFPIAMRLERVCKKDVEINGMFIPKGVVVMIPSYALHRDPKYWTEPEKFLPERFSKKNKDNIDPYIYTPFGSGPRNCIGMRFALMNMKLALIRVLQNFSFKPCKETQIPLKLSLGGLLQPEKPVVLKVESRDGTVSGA

Cytochrome P450 2J2 = molecular target: T2, Cytochrome P450 2J2 (Homo sapiens, UniProt P51589); test: Inhibition of human recombinant CYP2J2 expressed in baculovirus-infected Sf9 insect cells
T2 sequence (P51589 whole entry): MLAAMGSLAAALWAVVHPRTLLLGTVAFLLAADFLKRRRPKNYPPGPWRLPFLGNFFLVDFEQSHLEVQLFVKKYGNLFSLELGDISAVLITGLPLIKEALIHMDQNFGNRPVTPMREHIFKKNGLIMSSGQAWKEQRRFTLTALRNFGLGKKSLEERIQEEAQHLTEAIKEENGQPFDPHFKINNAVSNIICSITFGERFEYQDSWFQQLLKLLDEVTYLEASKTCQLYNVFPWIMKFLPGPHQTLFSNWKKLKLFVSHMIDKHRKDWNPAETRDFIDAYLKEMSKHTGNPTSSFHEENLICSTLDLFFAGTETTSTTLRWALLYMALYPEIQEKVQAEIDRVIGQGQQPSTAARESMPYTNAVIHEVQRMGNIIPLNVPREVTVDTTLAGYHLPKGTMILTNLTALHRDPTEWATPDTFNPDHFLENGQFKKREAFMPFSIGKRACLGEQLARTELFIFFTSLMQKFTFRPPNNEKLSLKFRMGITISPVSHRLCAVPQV
In short: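 Ebastine hydroxylation used as the read-out. Ebastine (0.5 μM) plus inhibitor incubated at 37 °C for 2 or 4 min with Sf9 microsomes (1 nM CYP2J2) in 0.1 M phosphate buffer pH 7.4, 0.1 mM EDTA and NADPH-generating system. Stopped with cold CH3CN/CH3COOH (10:1); protein spun out; supernatant analysed by HPLC on C18. IC50 determined.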

Cytochrome P450 2B6 = molecular target: T3, Cytochrome P450 2B6 (Homo sapiens, UniProt P20813); test: Inhibition of human recombinant CYP2B6; type: ADME
T3 sequence (P20813 whole entry): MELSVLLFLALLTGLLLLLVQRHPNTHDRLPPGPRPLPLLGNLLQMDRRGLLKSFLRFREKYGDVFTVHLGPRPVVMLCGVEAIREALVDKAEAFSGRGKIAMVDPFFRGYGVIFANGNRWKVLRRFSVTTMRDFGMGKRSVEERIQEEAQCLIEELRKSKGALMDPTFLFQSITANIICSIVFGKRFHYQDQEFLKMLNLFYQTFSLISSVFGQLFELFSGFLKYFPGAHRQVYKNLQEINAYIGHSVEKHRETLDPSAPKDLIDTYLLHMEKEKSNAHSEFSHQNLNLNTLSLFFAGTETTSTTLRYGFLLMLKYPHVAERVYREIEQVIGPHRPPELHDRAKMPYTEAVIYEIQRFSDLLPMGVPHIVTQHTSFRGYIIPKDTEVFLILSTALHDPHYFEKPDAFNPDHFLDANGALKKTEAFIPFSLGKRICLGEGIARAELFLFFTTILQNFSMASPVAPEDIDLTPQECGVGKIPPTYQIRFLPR

Cytochrome P450 2C9 = Cytochrome P450 2C9 (Homo sapiens, UniProt P11712); test: Inhibition of human recombinant CYP2C9; type: ADME
Chain of Cytochrome P450 2C9 (P11712 whole entry): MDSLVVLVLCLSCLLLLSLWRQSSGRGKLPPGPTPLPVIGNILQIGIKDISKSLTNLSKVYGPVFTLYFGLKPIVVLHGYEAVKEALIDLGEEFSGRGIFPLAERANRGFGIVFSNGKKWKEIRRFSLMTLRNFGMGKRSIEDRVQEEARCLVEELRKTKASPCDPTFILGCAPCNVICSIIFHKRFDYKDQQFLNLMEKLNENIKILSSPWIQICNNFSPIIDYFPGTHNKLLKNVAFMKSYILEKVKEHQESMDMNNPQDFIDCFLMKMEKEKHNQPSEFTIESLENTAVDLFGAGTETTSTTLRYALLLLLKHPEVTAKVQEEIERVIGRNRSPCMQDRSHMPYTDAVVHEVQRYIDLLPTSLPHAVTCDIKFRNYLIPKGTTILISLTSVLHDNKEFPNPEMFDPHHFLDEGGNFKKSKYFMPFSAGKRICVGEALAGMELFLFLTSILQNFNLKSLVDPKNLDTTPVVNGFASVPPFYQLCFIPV

Row | Compound | IC50 (Cytochrome P450 2J2) | other results
1 | C=CCc1ccc(C(=O)CCCN2CCC(C(O)(c3ccccc3)c3ccccc3)CC2)cc1 | 400 nM | IC50 (Cytochrome P450 2C8): > 100000 nM; IC50 (Cytochrome P450 3A4): 5500 nM; IC50 (Cytochrome P450 2B6): 21000 nM; IC50 (Cytochrome P450 2C9): 21000 nM
2 | CC(=O)OCCCc1ccc(C(=O)CCCN2CCC(C(O)(c3ccccc3)c3ccccc3)CC2)cc1 | 2500 nM | 
3 | O=C(CCCN1CCC(C(O)(c2ccccc2)c2ccccc2)CC1)c1ccc(CCCO)cc1 | 1900 nM | 
4 | CCCCc1ccc(C(=O)CCCN2CCC(C(O)(c3ccccc3)c3ccccc3)CC2)cc1 | 700 nM | 
5 | O=C(CCCN1CCC(C(O)(c2ccccc2)c2ccccc2)CC1)c1ccc2c(c1)OCO2 | 6700 nM | 
6 | CCCc1ccc(C(=O)CCCN2CCC(C(O)(c3ccccc3)c3ccccc3)CC2)cc1 | 400 nM | IC50 (Cytochrome P450 2C8): > 100000 nM; IC50 (Cytochrome P450 3A4): 7900 nM; Ki (Cytochrome P450 2J2): 160 nM; IC50 (Cytochrome P450 2B6): 28000 nM; IC50 (Cytochrome P450 2C9): 26000 nM
7 | O=C(CCCN1CCC(C(O)(c2ccccc2)c2ccccc2)CC1)c1ccc(CC(F)F)cc1 | 2200 nM | 
8 | CCc1ccc(C(=O)CCCN2CCC(C(O)(c3ccccc3)c3ccccc3)CC2)cc1 | 600 nM | 
9 | CC(C)(C)c1ccc(C(=O)CCCN2CCC(C(O)(c3ccccc3)c3ccccc3)CC2)cc1 [TERFENADONE] | 700 nM | 
10 | Cc1ccc(C(=O)CCCN2CCC(C(O)(c3ccccc3)c3ccccc3)CC2)cc1 | 700 nM | 
11 | O=C(CCCN1CCC(C(O)(c2ccccc2)c2ccccc2)CC1)c1ccc(CCO)cc1 | 1300 nM | 
12 | COc1ccc(C(=O)CCCN2CCC(C(O)(c3ccccc3)c3ccccc3)CC2)cc1 | 7600 nM | 
13 | O=C(CCCN1CCC(C(O)(c2ccccc2)c2ccccc2)CC1)c1ccc(Br)cc1 | 4200 nM | 
